# Screening results from PubChem.
# An excerpt weighted towards active compounds, which were near 1.9% of everything screened.
# Runt-CBFb FRET – blocks binding of human RUNX1 Runt domain to CBFb; inhibition, % at 20 µM; Q01196+Q13951; AID 1496; Cerulean-Runt/Venus-CBFb FRET ratio 530/480, 1 h; actives 0.46% (n = 220,000);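 active = inhibition over about 50% at 20 µM in the single-dose screen, limit read from the data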;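 note: 0% = DMSO wells and 100% = excess unlabeled CBFb competitor control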
#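 Buffer or medium: Tris pH 7.5 buffer with BSA. Assay system: Cerulean-labeled Runt domain protein. Amount: each fluorescent fusion protein 100 nM. Read-out basis: loss of energy transfer signal. Incubation: 1 h compound exposure, room temperature. Probe or stimulus: Venus-CBFb binding partner, 100 nM. Detection: FRET, excitation 422 nm, emission at 530 and 480 nm.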
# RanGTP-Impb inh – disruptors of Ran-importin-beta complex formation – biochemical, FRET, CFP-Ran, YFP-importin-beta, homogeneous, primary screen; cell-free CFP-Ran/YFP-importin-beta FRET ratio; inhibition, % (concentration not given with the values); actives 1.1% (n = 300,000); AID 2216;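 active = more than half of the replicate wells show a fall in the fluorescence ratio signal beyond about 16%, limit read from the data, passing the limit was not always enough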;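 note: 0% = DMSO wells and 100% = Ran loaded with GDP instead of GTP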
# TbHK1 inh – blocks Trypanosoma brucei hexokinase 1 activity; inhibition, % at 10 µM; recombinant TbHK1, G6PDH-coupled NADH A340; AID 1430; actives 0.11% (n = 220,000);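 active = inhibition of 50% or more in the single-dose primary screen; inactive = inhibition below 50%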
# Runt-SMMHC FRET – blocks binding of human RUNX1 Runt domain to CBFb-SMMHC; Q01196+Q13951; Cerulean-Runt/Venus-CBFb-SMMHC FRET ratio 530/480, 1 h; inhibition, % at 20 µM; actives 0.74% (n = 220,000); AID 1434;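 active = mean inhibition across duplicate retests at 20 µM reaching about 50%, limit read from the data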;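 note: 0% = DMSO wells and 100% = wells with excess untagged CBFb-SMMHC; inhibitors lower the FRET ratio by blocking Runt binding to CBFb-SMMHC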
# Hck-Nef inh – inhibitors of human Hck kinase activated by Nef | P08631 | Recombinant Hck-YEEI plus Nef, Z-Lyte FRET kinase assay | inhibition, % at 20 µM | actives 0.68% (n = 220,000) | AID 463187;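 active = Hck-Nef kinase inhibition above about 50%, limit read from the data; inactive = inhibition below that limit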;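 note: 0% = DMSO with Hck plus Nef and 100% = Hck alone without Nef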
# Target sequence (P08631 whole entry, looked up): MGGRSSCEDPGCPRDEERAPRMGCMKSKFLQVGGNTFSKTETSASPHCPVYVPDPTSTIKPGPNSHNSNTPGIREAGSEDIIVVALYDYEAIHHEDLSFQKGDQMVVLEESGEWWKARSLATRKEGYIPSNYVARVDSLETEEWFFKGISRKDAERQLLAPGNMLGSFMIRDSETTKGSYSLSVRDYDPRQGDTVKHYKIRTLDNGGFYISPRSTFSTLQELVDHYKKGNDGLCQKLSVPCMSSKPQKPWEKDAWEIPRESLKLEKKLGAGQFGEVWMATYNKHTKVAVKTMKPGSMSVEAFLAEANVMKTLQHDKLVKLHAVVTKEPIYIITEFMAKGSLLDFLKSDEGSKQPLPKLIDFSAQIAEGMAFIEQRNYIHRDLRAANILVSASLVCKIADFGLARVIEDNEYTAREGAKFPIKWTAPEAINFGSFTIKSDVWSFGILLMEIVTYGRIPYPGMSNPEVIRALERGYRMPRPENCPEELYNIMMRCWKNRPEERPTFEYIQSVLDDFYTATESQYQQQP
# Active calls of the source: *; u = inconclusive; x = not tested or not shown; + = active, no number.
SMILES,Runt-CBFb FRET,RanGTP-Impb inh,TbHK1 inh,Runt-SMMHC FRET,Hck-Nef inh
C/C(=N\O)C(=O)NCCN(C)C,1,5,-2,4,1
O=C(NCc1ccccn1)c1cc2c(ccc3ccccc32)oc1=O,104*,37*,-4,x,-12
CCCc1c(C(=O)N/N=C/c2cccc3ccccc23)nnn1-c1nonc1N,x,-2,x,x,x
O=C(CCNC(=O)C1CCN(S(=O)(=O)c2ccccc2)CC1)Nc1ccccc1,x,5,x,x,x
O=C(CN1C(=O)NC2(CCCCC2)C1=O)N1CCN(S(=O)(=O)/C=C/c2ccccc2)CC1,x,2,x,x,x
N#Cc1c(-c2ccccc2)cc2nc3ccccc3n2c1N,7,17*,-5,10,5
CCc1ccc(-c2ccc3nnc(SC)n3n2)cc1,x,-1,x,x,x
Nc1nc(C2CC(=O)OC23CCCCC3)cs1 (centres undefined),3,21*,3,-1,6
CCOC(=O)c1sc(CS(=O)(=O)c2ccc(Cl)cc2)nc1C,2,8,-9,-11,16
CCOC(=O)C(C)c1c(C(=O)c2ccc(C)nc2)c2ccccc2n1C (centres undefined),4,-1,-29,52*,2
O=C1C=C(Nc2cccc(O)c2)CC(c2ccco2)C1 (centres undefined),1,64*,-18,-8,9
Cc1cnc(C(=O)Nc2ccc(S(=O)(=O)NCC(C)C)cc2)cn1,x,u,-8,x,18
Cc1ccc(Cn2c(=N)c(C(=O)NCc3ccco3)cc3c(=O)n4ccccc4nc32)cc1,29,114*,-9,x,17
CCOCCOC(=O)C1=C(C)Nc2ccc(C)cc2S1,2,23*,-8,11,8
NNc1nc(-c2ccccc2)c2cc(Br)ccc2n1,x,-4,x,x,x
O=C1CCC([N+](=O)[O-])C(c2ccc(-c3ccccc3)cc2)N1 (centres undefined),x,0,x,x,x
Cc1ccc2nc(N3CCN(C(=O)CCC(=O)O)CC3)nc(-c3ccccc3)c2c1,x,30*,x,x,x
COc1cc(S(=O)(=O)N2CCOCC2)ccc1NC(=O)COC(=O)CC12CC3CC(CC(C3)C1)C2,-28,1,-18,-5,2
COc1ccccc1OC(C)C(=O)N(Cc1ccco1)C1CCS(=O)(=O)C1 (centres undefined),x,-3,x,x,x
N#CC1=C(N)N2C(=C(C#N)C13CCN(Cc1ccccc1)CC3)Nc1ccccc12,12,34*,0,19,14
CCN1/C(=C/C=C/c2sc3ccccc3[n+]2CC)Sc2ccccc21,x,26*,x,x,x
Cc1ccc(CNc2nc(N)c([N+](=O)[O-])c(NCc3ccccc3)n2)cc1,-1,-4,9,3,1
CC(=O)N1CCc2cc(Br)cc(S(=O)(=O)NCCCN(C)Cc3ccccc3)c21,x,2,x,x,x
N#C/C(=C\c1ccc(F)cc1)C(=O)Nc1ccccn1,x,39*,x,x,x
Cc1cc(/C=C2\Cc3ccccc3C2=O)c(C)n1-c1ccccc1,17,23*,-10,16,-1
SMILES,Runt-CBFb FRET,RanGTP-Impb inh,TbHK1 inh,Runt-SMMHC FRET,Hck-Nef inh
C=CCn1c(=N)c(C(=O)NCCCOC)cc2c(=O)n3cccc(C)c3nc21,18,+,18,61*,200*
Cn1c(/C=C/c2ccc(Cl)cc2)nc2ccccc2c1=O,x,20*,x,x,x
COc1ccc(-c2nn(-c3ccccc3)cc2C(=O)NC2CCCCC2C)cc1 (centres undefined),x,4,x,x,x
O=C(O)CC(C(=O)O)N1C(=O)/C(=C/C=C/c2ccco2)SC1=S (centres undefined),39,-5,-10,-2,71*
CCC(C)n1c(=N)c(C#N)cc2c(=O)n3cccc(C)c3nc21 (centres undefined),104*,0,-5,91*,40
CCCN1CCc2c(sc(NC(=O)C3CCN(S(=O)(=O)c4cccs4)CC3)c2C(N)=O)C1,x,151*,x,x,x
S=C(Nc1ccc2nc(-c3ccccn3)c(-c3ccccn3)nc2c1)N1CCCCC1,x,x,-18,x,16
CC1CC1c1ccc(/C=C(\C#N)C(=O)Nc2cccc(Cl)c2Cl)o1 (centres undefined),-20,40*,-4,-112,2
COc1ccc2c(c1)c1ccc3c(c1n2C)C(=O)C=CC3=O,64*,x,-25,41,18
Cc1cccc(C(=O)N=c2c(C#N)cc3c(=O)n4cccc(C)c4nc3n2Cc2ccco2)c1,95*,112*,-8,x,28
CC(=O)NS(=O)(=O)c1ccc(NC(=O)c2cc(-c3ccc(C)cc3)nc3ccccc23)cc1,-1,-5,-12,2,1
